Laboratory results from article PMC9710334 (BMJ Open Gastroenterology, 2022).

Legend:
[1] = test system: P300/β-catenin signalling; settings: ref 20 23; cited from earlier work
[2] = test system: patients with advanced PBC; assay: Liver stiffness; type: in vivo, human
Method in brief: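 Patients aged 20–74 years with PBC and Scheuer stage III or higher fibrosis on screening biopsy received iv OP-724 at 280 or 380 mg/m2 over 4 hours, twice weekly for 12 cycles. Liver stiffness was measured by FibroScan, and the Child-Pugh score, MELD score and Enhanced Liver Fibrosis score were determined. Prespecified change was from baseline to 12 weeks. Analysis was descriptive, mean±SD, with no statistical testing.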

[3] = test system: liver fibrosis in patients with advanced PBC; assay: Paired liver biopsy histology; type: in vivo, human
Method in brief: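 Paired liver biopsies were taken at screening (baseline) and within 2 weeks of the final dose of the 12-cycle iv regimen (280 or 380 mg/m2/4 hours, twice weekly). Sections were stained with Masson's trichrome, H&E and Sirius red. Three independent central pathologists scored the slides blinded, using Knodell and Ishak modified HAI for grade and fibrosis stage. Analysis was descriptive.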

CBP/β-catenin = settings: cited from earlier work
liver fibrosis models = settings: cited from earlier work
[4] = test system: cholestatic liver fibrosis models; settings: cited from earlier work
[5] = before and after administration
[6] = patient P101-01, 12 weeks, baseline 6
[7] = patient P101-02, 12 weeks, baseline 2
[8] = patient P101-02, 12 weeks, baseline 6
[9] = patient P101-07, 12 weeks, baseline 5
[10] = patient P101-08, 12 weeks, baseline 6
[11] = patient P101-04, 12 weeks, baseline 1
[12] = patient P101-07, 12 weeks, baseline 2
[13] = patient P101-07, 12 weeks, baseline 3
[14] = patient P101-08, 12 weeks, baseline 3

C[C@H]1[C@H]2N(C(=O)CN(C)N2C(=O)NCc2ccccc2)[C@@H](Cc2ccc(OP(=O)(O)O)cc2)C(=O)N1Cc1cccc2cccnc12 [OP-724]
inhibition of P300/β-catenin signalling [1]: does not inhibit
change in mean CP score ([2]; 12 weeks after administration): no changes
change in mean MELD score ([2]; 12 weeks after administration): no changes
change in Enhanced Liver Fibrosis score [2, 5]: no significant change
change in liver stiffness by FibroScan [2, 5]: no significant change
ELF score ([2]; patient P101-01, 12 weeks, baseline 1.2): 0.9
Child-Pugh score [2, 6]: 7
FibroScan ([2]; patient P101-01, 12 weeks, baseline 9.1): 8.9 kPa
MELD score ([2]; patient P101-01, 12 weeks, baseline 15): 15
ELF score ([2]; patient P101-02, 12 weeks, baseline 0.78): 0.24
MELD score [2, 7]: 2
Child-Pugh score [2, 8]: 6
FibroScan ([2]; patient P101-02, 12 weeks, baseline 40.3): 33.8 kPa
ELF score ([2]; patient P101-04, 12 weeks, baseline 2.46): 3.16
MELD score ([2]; patient P101-04, 12 weeks, baseline 6): 8
Child-Pugh score ([2]; patient P101-04, 12 weeks, baseline 7): 7
FibroScan ([2]; patient P101-04, 12 weeks, baseline 26.3): 23.6 kPa
Child-Pugh score [2, 9]: 5
MELD score [2, 9]: 5
FibroScan ([2]; patient P101-07, 12 weeks, baseline 11.6): 9.2 kPa
ELF score ([2]; patient P101-07, 12 weeks, baseline −0.1): −0.07
ELF score ([2]; patient P101-08, 12 weeks, baseline 0.96): 1.48
Child-Pugh score [2, 10]: 6
MELD score [2, 10]: 6
FibroScan ([2]; patient P101-08, 12 weeks, baseline 22.3): 36.3 kPa
patients with a decrease in the fibrosis stage by 1 or more ([3]; paired biopsies, baseline vs 12 weeks, 2/5 patients): 40%
patients with a decrease (improvement) in the mHAI score ([3]; paired biopsies, baseline vs 12 weeks, 3/5 patients): 60%
patients with a decrease in the CPA ([3]; paired biopsies, baseline vs 12 weeks, three of five patients): 60%
Modified HAI score: Confluent necrosis ([3]; patient P101-01, 12 weeks, baseline 0): 0
Modified HAI score: Lobular inflammation ([3]; patient P101-01, 12 weeks, baseline 1): 1
Modified HAI score: Interface hepatitis ([3]; patient P101-01, 12 weeks, baseline 2): 2
Modified HAI score: Portal inflammation ([3]; patient P101-01, 12 weeks, baseline 3): 3
Modified HAI score: Stage ([3]; patient P101-01, 12 weeks, baseline 4): 3
Modified HAI score: HAI score [3, 6]: 6
Collagen proportional area, Sirius red positive area ([3]; patient P101-01, 12 weeks, baseline 7.8010627): 2.739%
Modified HAI score: Confluent necrosis ([3]; patient P101-02, 12 weeks, baseline 0): 0
Modified HAI score: Interface hepatitis [3, 7]: 1
Modified HAI score: Lobular inflammation [3, 7]: 1
Modified HAI score: Portal inflammation [3, 7]: 1
Collagen proportional area, Sirius red positive area ([3]; patient P101-02, 12 weeks, baseline 4.9477138): 3.714%
Modified HAI score: Stage ([3]; patient P101-02, 12 weeks, baseline 5): 5
Modified HAI score: HAI score [3, 8]: 3
Modified HAI score: Confluent necrosis ([3]; patient P101-04, 12 weeks, baseline 0): 1
Modified HAI score: Lobular inflammation [3, 11]: 2
Modified HAI score: Portal inflammation [3, 11]: 3
Modified HAI score: Interface hepatitis ([3]; patient P101-04, 12 weeks, baseline 2): 3
Modified HAI score: Stage ([3]; patient P101-04, 12 weeks, baseline 3): 5
Modified HAI score: HAI score ([3]; patient P101-04, 12 weeks, baseline 4): 9
Collagen proportional area, Sirius red positive area ([3]; patient P101-04, 12 weeks, baseline 6.8891091): 7.584%
Modified HAI score: Confluent necrosis [3, 12]: 0
Modified HAI score: Interface hepatitis [3, 12]: 2
Modified HAI score: Lobular inflammation [3, 13]: 2
Modified HAI score: Portal inflammation [3, 13]: 2
Modified HAI score: Stage [3, 13]: 3
Collagen proportional area, Sirius red positive area ([3]; patient P101-07, 12 weeks, baseline 3.8731926): 3.646%
Modified HAI score: HAI score ([3]; patient P101-07, 12 weeks, baseline 10): 6
Modified HAI score: Confluent necrosis [3, 14]: 0
Modified HAI score: Lobular inflammation [3, 14]: 3
Modified HAI score: Portal inflammation [3, 14]: 2
Modified HAI score: Interface hepatitis ([3]; patient P101-08, 12 weeks, baseline 4): 1
Modified HAI score: Stage ([3]; patient P101-08, 12 weeks, baseline 5): 2
Collagen proportional area, Sirius red positive area ([3]; patient P101-08, 12 weeks, baseline 7.7587483): 3.484%
Modified HAI score: HAI score ([3]; patient P101-08, 12 weeks, baseline 13): 6
septal thickness in liver parenchyma, Masson's trichrome staining ([3]; patients P101-01 and P101-08, after OP-724 administration): reduction in septal thickness
inhibition of the interaction between CBP and β-catenin (CBP/β-catenin): selectively inhibits
antifibrotic effect (liver fibrosis models): exerts antifibrotic effects
antifibrotic effect [4]: exerts an antifibrotic effect
